The test system of data set [1] is Candida albicans. Kind of data set: Antifungal activity against Candida albicans ATCC 90028 at 8 ug/ml after 18 hrs relative to control. Format: functional. Summed up:
(§1)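 Planktonic broth microdilution per M27-A3 in MOPS-buffered RPMI 1640 (pH 7.0), final inoculum 1.8×10^3 cells/mL, compounds 0.0313–16 µg/mL from 1600 µg/mL stocks in ethanol or DMSO. Incubated at 35°C without agitation; OD405 read at 18 and 48 h. % inhibition was derived from test, sterility (no inoculum) and solvent growth-control wells. Amphotericin B at 0.5 µg/mL served as the 100% control.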

Data set [2] deals with Candida albicans. Kind of data set: Antifungal activity against Candida albicans ATCC 90028 at 1 ug/ml after 18 hrs relative to control. It is filed as functional. Summed up: as §1
Data set [3] has as its system Candida albicans. Kind of data set: Antifungal activity against Candida albicans ATCC 90028 at 0.25 ug/ml after 48 hrs relative to control. Format: functional. Summed up:
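Fluconazole (water stock, diluted in RPMI 1640) tested by CLSI M27-A3 broth microdilution against C. albicans ATCC 90028. Inoculum 1.8×10^3 cells/mL in RPMI 1640 buffered with MOPS, pH 7.0. Incubation at 35°C without agitation, read at 18 and 48 h. Growth by OD405 and visually; inhibition % calculated against solvent growth-control wells after subtracting sterility-control wells.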

For the next data set, the system named is Caco-2. The data set can be described thus: Cytotoxicity against human Caco2 cells assessed as reduction in cell viability at 256 ug/ml after 18 hrs by XTT assay ralative to control. Format: cell-based. The following applies: caco-2, 18 h. Summed up:
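Caco-2 cells were exposed to compound at 256, 16 or 0.0313 µg/mL for 18 h, then given XTT reagent for 4–6 h. Absorbance was read at 475 nm with a 660 nm reference, and viability and toxicity were expressed as %. CC50 was taken as the concentration giving 50% viability loss. Means ± SD of three independent experiments, samples in duplicate.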
A general note: Formazan colour is commonly taken as a measure of viable cells.

The test system of data set [4] is Candida albicans. The data set can be described thus: Synergistic antifungal activity against Candida albicans ATCC 90028 at 80 ug/ml after 48 hrs in presence of 40 ug/ml fluconazol by checkerboard assay relative to control. Format: functional. Summed up: (§2)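 Checkerboard in C. albicans ATCC 90028, inoculum prepared per CLSI M27-A3 in RPMI. Fluconazole serially diluted 80-1.25 µg/mL across the plate against the partner compound at 80-1.25 µg/mL final. Incubated 48 h at 35°C. Metabolic activity read by XTT reduction at 475 nm (660 nm reference), given as % of the untreated growth control.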

In data set [5] the test system is Candida albicans. Kind of data set: Synergistic antifungal activity against Candida albicans ATCC 90028 at 40 ug/ml after 48 hrs in presence of 80 ug/ml fluconazol by checkerboard assay relative to control. Format: functional. The method, boiled down:
as §2

Data set [6] has as its system Candida albicans. Kind of data set: Synergistic antifungal activity against Candida albicans ATCC 90028 at 40 ug/ml after 48 hrs in presence of 5 ug/ml fluconazol by checkerboard assay relative to control. Format: functional. The method, boiled down: as §2
Data set [7] relates to Candida albicans. The data set can be described thus: Synergistic antifungal activity against Candida albicans ATCC 90028 at 10 ug/ml after 48 hrs in presence of 2.5 ug/ml fluconazol by checkerboard assay relative to control. It is filed as functional. The method, boiled down: (§3)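 Checkerboard microdilution (M27-A3) on C. albicans ATCC 90028 in RPMI 1640: fluconazole (80-1.25 µg/mL) crossed with tetrazole (80-1.25 µg/mL final), incubated at 35°C for 48 h. Growth by OD405 at 18 and 48 h, endpoint taken as 100% inhibition. FIC index = sum of the two agents' FICs; <1 synergism, >1 antagonism.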

Data set [8] has as its system Candida albicans. The data set can be described thus: Synergistic antifungal activity against Candida albicans ATCC 90028 at 10 ug/ml after 48 hrs in presence of 1.25 ug/ml fluconazol by checkerboard assay relative to control. It is filed as functional. Summed up: (§4)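 Checkerboard per M27-A3 against ATCC 90028: fluconazole at 80–1.25 µg/mL horizontally and partner compound at 80–1.25 µg/mL vertically, 100 µL yeast inoculum per well, 35°C for 48 h. After 48 h, metabolic activity was measured by XTT reduction at 475 nm (660 nm reference) relative to untreated growth control. FIC index is the sum of the FICs; <1 was defined as synergism and >1 as antagonism.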

The test system of data set [9] is Candida albicans. Kind of data set: Synergistic antifungal activity against Candida albicans ATCC 90028 at 5 ug/ml after 48 hrs in presence of 40 ug/ml fluconazol by checkerboard assay relative to control. Format: functional. The method, boiled down:
as §2

The subject of data set [10] is Candida albicans. The data set can be described thus: Synergistic antifungal activity against Candida albicans ATCC 90028 at 5 ug/ml after 48 hrs in presence of 1.25 ug/ml fluconazol by checkerboard assay relative to control. It is filed as functional. Summed up:
as §2

Data set [11] concerns Candida albicans. Kind of data set: Synergistic antifungal activity against Candida albicans ATCC 90028 at 2.5 ug/ml after 48 hrs in presence of 10 ug/ml fluconazol by checkerboard assay relative to control. Format: functional. Summed up:
as §3

Data set [12] deals with Candida albicans. Kind of data set: Synergistic antifungal activity against Candida albicans ATCC 90028 at 1.25 ug/ml after 48 hrs in presence of 10 ug/ml fluconazol by checkerboard assay relative to control. It is filed as functional. Summed up: as §4
For data set [13], the system named is Candida albicans. The data set can be described thus: Antifungal activity against Candida albicans ATCC 90028 assessed as inhibition of metabolic activity at 2.5 ug/ml after 48 hrs in presence of 40 ug/ml fluconazol by XTT assay relative to control. The following applies: values are per cent of control. It is filed as functional. Summed up:
(§5)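 C. albicans ATCC 90028 in checkerboard: fluconazole serial dilutions (80-1.25 µg/mL) crossed with tetrazole (80-1.25 µg/mL final), M27-A3 inoculum in RPMI 1640, 35°C for 48 h. Metabolic activity measured by XTT reduction, read at 475 nm (660 nm reference). Activity expressed relative to untreated growth control absorbance.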

For data set [14], the system named is Candida albicans. The data set can be described thus: Antifungal activity against Candida albicans ATCC 90028 assessed as inhibition of metabolic activity at 2.5 ug/ml after 48 hrs in presence of 20 ug/ml fluconazol by XTT assay relative to control. Format: functional. The note with it: values are per cent of control. The method, boiled down: as §5
Data set [15] concerns Candida albicans. Kind of data set: Antifungal activity against Candida albicans ATCC 90028 assessed as inhibition of metabolic activity at 1.25 ug/ml after 48 hrs in presence of 80 ug/ml fluconazol by XTT assay relative to control. It is filed as functional. The following applies: values are per cent of control. Summed up: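 Checkerboard against strain ATCC 90028, inoculum per M27-A3: fluconazole 80-1.25 µg/mL on one axis, tetrazole 80-1.25 µg/mL on the other. Plates at 35°C for 48 h, then XTT metabolic reduction read at 475 nm (660 nm reference). Activity is the drop in mean absorbance against untreated growth control. FICs and their summed FIC index are taken at 50% reduction in metabolic activity.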

Data set [16] has as its system Candida albicans. The data set can be described thus: Antifungal activity against Candida albicans ATCC 90028 assessed as inhibition of metabolic activity at 1.25 ug/ml after 48 hrs in presence of 2.5 ug/ml fluconazol by XTT assay relative to control. The note with it: values are per cent of control. It is filed as functional. The method, boiled down: as §5
Data set [17] has as its system Candida albicans. The data set can be described thus: Antifungal activity against Candida albicans ATCC 90028 assessed as metabolic activity at 80 ug/ml after 48 hrs in presence of 40 ug/ml fluconazol by XTT assay relative to control.
The subject of data set [18] is Candida albicans. The data set can be described thus: Antifungal activity against Candida albicans ATCC 90028 assessed as metabolic activity at 40 ug/ml after 48 hrs in presence of 20 ug/ml fluconazol by XTT assay relative to control.

Each structure is given as a SMILES string.

The residual activity is the signal under treatment as a percentage of the control signal. As for `Cc1ccc(-c2nnn(CCCN3CCOCC3)n2)cc1`, the Activity in the data set with Candida albicans [1] is given as 99.97%; in the data set with Candida albicans [2], 57.6%; in the data set with Candida albicans [3], 98.68%; in the data set with Caco-2, 13.04%. Moreover, the “growth inhibition (GI)” value is recorded as 99.21% in the data set on Candida albicans [4]; 99.59% in the data set on Candida albicans [5]; 98.83% with Candida albicans [6]; 98.46% in the data set with Candida albicans [7]; 97.81% in the data set on Candida albicans [8]; 99.15% in the data set on Candida albicans [9]. Further, the “growth inhibition (GI)” value came to 98.77% in the data set on Candida albicans [10], 99.09% in the data set on Candida albicans [11] and 99.59% in the data set on Candida albicans [12]. Besides, the residual activity in the data set on Candida albicans [13] is on record as 100%; with Candida albicans [14], 86.25%; with Candida albicans [15], 100%; in the data set with Candida albicans [16] it was 100%. Moreover, the results for the Metabolic activity with Candida albicans [17] and in the data set with Candida albicans [18] were 100% and 54.14%, respectively.
Consider `ClCCCn1nnnc1-c1ccccc1Cl`, for which the Activity is recorded as 99.44% with Candida albicans [1], 93.49% in the data set with Candida albicans [2], 99.62% in the data set on Candida albicans [3] and 63.27% in the data set on Caco-2. Also, the “growth inhibition (GI)” value in the data set with Candida albicans [4] was 99.79%; with Candida albicans [5], 99.54%; with Candida albicans [6] it was 98.95%; with Candida albicans [7], 99.41%; with Candida albicans [8], 99.86%; with Candida albicans [9], 99.25%. The “growth inhibition (GI)” value was 99.79% with Candida albicans [10], 99.75% with Candida albicans [11] and 99.66% with Candida albicans [12]. Also, the residual activity stood at 97.62% in the data set on Candida albicans [13], 68.53% with Candida albicans [14], 62.42% with Candida albicans [15] and 71.55% in the data set on Candida albicans [16]. Also, the Metabolic activity worked out at 89.73% with Candida albicans [17] and 74.1% in the data set with Candida albicans [18].
On to `CCOC(=O)CCn1nnc(-c2ccccc2)n1`, for which the Activity was found to be 99.01% in the data set with Candida albicans [1], 85.06% with Candida albicans [2], 98.7% in the data set on Candida albicans [3] and 45.49% in the data set with Caco-2. Besides, the “growth inhibition (GI)” value is 99.34% in the data set with Candida albicans [4]; 99.58% in the data set with Candida albicans [5]; 98.93% with Candida albicans [6]; 99.62% in the data set on Candida albicans [7]; 99.72% with Candida albicans [8]; 99.51% in the data set with Candida albicans [9]. Also, the “growth inhibition (GI)” value stood at 99.71% in the data set with Candida albicans [10], 99.49% in the data set on Candida albicans [11] and 99.65% in the data set on Candida albicans [12]. Also, the residual activity in the data set with Candida albicans [13] is given as 92.82%; with Candida albicans [14], 67.39%; with Candida albicans [15], 66.82%; in the data set with Candida albicans [16] it was 75.73%. In addition, the Metabolic activity in the data set on Candida albicans [17] was 97.37%; in the data set with Candida albicans [18] it was 54.82%.

The values are drawn from ChEMBL document CHEMBL4145471, “New 1,5 and 2,5-disubstituted tetrazoles-dependent activity towards surface barrier of Candida albicans” (Eur J Med Chem, 2018).
